Many of the other results were omitted from the sample, so hits are more common in it than they were.
BB579 growth dn: yeast BB579 growth reduction in restrictive medium. S. cerevisiae BB579 growth, OD615, 48 h. inhibition, % at 10 µM. 140,000 tested, 0.51% active. AID 804;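 active = inhibition above a set limit, 3 SD over the mean compound inhibition, cut at about 44% in these data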
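System: Saccharomyces cerevisiae DeaD strain BB579, replicative lifespan model yeast. Buffer or medium: restrictive glucose-based CSMM-D medium. Doses: one dose, 10 µM compound with 0.25% DMSO. Timing: 4 h preincubation and 48 h exposure at 30 °C. Detection: turbidity as optical density at 615 nm. Benchmarks: amphotericin B 10 µg/mL, positive.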
Yeast lifespan up: extends the lifespan of yeast; S. cerevisiae growth with nicotinamide, OD615; deaD strain in restrictive glucose medium; inhibition of the nicotinamide effect, % at 10 µM; 130,000 tested, 0.68% active;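 active = inhibition above a set limit, placed 3 SD over the median of all compounds, cut at about 26% in these data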
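Test system: DeaD-strain S. cerevisiae / Buffer or medium: restrictive glucose medium / Also added: nicotinamide 1.5 mM / Doses: one concentration, 10 µM, DMSO 0.25% / Schedule: 48 h at 30 °C / Signal: OD615 measurement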
PostGolgi yeast: growth inhibition of a yeast mutant, post-Golgi transport screen; post-Golgi transport phenotypic cell assay; 98,000 tested, 0.9% active; inhibition, % at 10 µM;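 also: yeast cells grown in 1536-well plates; yeast grown about 18 h at 30C before absorbance read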
PostGolgi ctrl: yeast control strain growth, post-Golgi counter-screen | efflux-deficient yeast background strain, growth absorbance A615, 16 h | inhibition, % at 10 µM | 98,000 tested, 5% active | AID 738
Of the large screens only hits and unclear results are named; the others gave an inactive call. Rule as the data show it, unless noted: active = inhibition above about 30%; inactive = the rest.

COc1ccc(Cc2nc(C(=O)NCc3ccccc3OC)cs2)cc1	PostGolgi ctrl 35
CC(=O)C1=C(C)N(CC2CC2)C(=O)N[C@H]1c1ccc(Br)cc1	none (no result: PostGolgi yeast, PostGolgi ctrl)
N#Cc1nc(COc2cccc(Cl)c2)oc1NCc1ccco1	PostGolgi ctrl 33
COc1cc(OC)cc(-c2nc3ccccc3c(=O)n2OC(=O)c2ccc(C)c(C)c2)c1	Yeast lifespan up 63.7 (no result: PostGolgi yeast, PostGolgi ctrl)
CN(C1CCCCC1)S(=O)(=O)c1ccc(NC(=O)c2ccc(Br)o2)cc1	PostGolgi ctrl 35
CCOC(=O)C(=O)/C(=C\N(C)C)c1onc(-c2c(Cl)cccc2Cl)c1C(=O)OC	none
Cc1cc(C(=O)c2ccc(C(C)(C)C)cc2)c(NC(=O)CCl)s1	none (no result: PostGolgi yeast, PostGolgi ctrl)
Cc1ccc2cc(CN(Cc3ccco3)C(=O)NCc3ccccc3)c(=O)[nH]c2c1C	none
c1ccc(-c2ccc(C(c3ccccc3)n3ccnc3)cc2)cc1 (centres undefined)	BB579 growth dn 96 (no result: PostGolgi yeast, PostGolgi ctrl)
O=C(CSc1nc(-c2cccs2)cc(C(F)(F)F)n1)NCc1ccccc1	PostGolgi ctrl 30.2
COc1ccc(-c2noc(C3CCCN(S(=O)(=O)c4cccc(Cl)c4C)C3)n2)cc1OC (centres undefined)	PostGolgi ctrl 50
COc1cc(Cl)c(S(=O)(=O)NCc2ccccn2)cc1Cl	none
Cc1cc(C(=O)OC(C(=O)Nc2cccc(C(F)(F)F)c2)c2ccccc2)c(C)o1 (centres undefined)	none (no result: PostGolgi yeast, PostGolgi ctrl)
COc1ccc(NC(=S)Nc2cccc(S(=O)(=O)N3CCCCC3)c2)cc1	none (no result: PostGolgi yeast, PostGolgi ctrl)
COC(=O)c1ccc2c(=O)n(CC3CCCO3)c(SCC(=O)Nc3ccccc3OC)nc2c1 (centres undefined)	PostGolgi ctrl 32.8
Cc1nn(C(C)(C)C)c(OC(=O)c2ccc3c(c2)OCO3)c1S(=O)(=O)c1ccccc1	PostGolgi ctrl 36.5
c1ccc(-n2nnnc2SCc2cccc(CSc3nnnn3-c3ccccc3)n2)cc1	none (no result: Yeast lifespan up, PostGolgi yeast, PostGolgi ctrl)
S=c1nc(-c2ccccc2)[nH]n1-c1ccccc1	none
C/C(CCc1oc2ccccc2c1-c1ccc(C)o1)=N/O	PostGolgi ctrl 47.1
CCOC(=O)C1=C(CSc2nc(-c3ccccc3)ccc2C#N)OC(N)=C(C#N)C1c1cccnc1 (centres undefined)	PostGolgi yeast 61
O=C(Nc1cccnc1)c1c(O)c2cccc3c2n(c1=O)CC3	Yeast lifespan up 62
CC(C)c1ccc(/C=C/C(=O)NC2=NCCS2)cc1	PostGolgi ctrl 33
CC(=O)NS(=O)(=O)c1ccc(NC(=O)c2ccc3c(c2)C(=O)N(CCC(C)C)C3=O)cc1	none (no result: PostGolgi yeast, PostGolgi ctrl)
Cn1c(CSCc2ccccc2)n[nH]c1=S	none (no result: PostGolgi yeast, PostGolgi ctrl)
COC(=O)C(C)(C)ONC(=O)Nc1ccc(C)cc1	none (no result: PostGolgi yeast, PostGolgi ctrl)
CCc1ccc(C(=O)CN2C(=O)NC(C)(CCc3ccccc3)C2=O)cc1 (centres undefined)	Yeast lifespan up 46 (no result: PostGolgi yeast, PostGolgi ctrl)
O=C(c1cccc(-c2nnc(-c3ccccc3)o2)c1)N1CCCCC1	PostGolgi ctrl 31
N#Cc1nc(-c2cccc3ccccc23)oc1N1CCCCC1	none
Cc1ccc(-c2nnc(Oc3ccc(NC(=O)c4ccccc4)cc3)c3ccccc23)cc1	none (no result: PostGolgi yeast, PostGolgi ctrl)
Cc1ccc(C(=O)NNC(=O)CSc2nnc(-c3ccccc3)n2Cc2ccccc2)cc1	none (no result: PostGolgi yeast, PostGolgi ctrl)
CC(C)n1c(SCC(N)=O)nc2c1c(=O)n(C)c(=O)n2C	none
O=C(N/N=C/c1cccc(O)c1)c1ccc(COc2ccc3c(c2)CCC3)o1	none
Fc1ccccc1N1CCN(C(c2cccs2)c2nnnn2CCc2ccccc2)CC1 (centres undefined)	none
N#C/C(=C\c1ccccc1)C(=O)N(c1ccccn1)C1CCCCC1	Yeast lifespan up 63 (no result: PostGolgi yeast, PostGolgi ctrl)
Cc1ccc(C(=O)Cn2nnc3ccccc32)cc1	none
CCC1CCCCN1C(=O)CSc1nnc(-c2c[nH]c3ccccc23)o1 (centres undefined)	none
CC(=O)c1cccc(NC(=O)COc2cc3oc(=O)c(CC(C)O)c(C)c3cc2Cl)c1 (centres undefined)	none (no result: PostGolgi yeast, PostGolgi ctrl)
COCCCn1c(CCC(=O)O)ccc1-c1cccs1	PostGolgi ctrl 30.5
O=C(C(NS(=O)(=O)c1cccs1)c1ccccc1)N1CCN(c2ccccc2)CC1 (centres undefined)	none
Cc1cc(S(=O)(=O)N2CCN(c3ccccc3C)CC2)ccc1F	PostGolgi ctrl 30.1
CC(C)c1nc(N2CCOCC2)c(C#N)c2c1CCCC2	none
CC1CCc2c(sc(NC(=O)c3ccc(Cn4cc([N+](=O)[O-])cn4)o3)c2C#N)C1 (centres undefined)	PostGolgi ctrl 37.8
Cc1cc(NC(=O)CSc2c(C)[nH]c3ccccc23)no1	PostGolgi ctrl 30
O=C(c1ccccc1Cl)N1N=C(c2ccc(Br)cc2)CC1c1nc2ccccc2[nH]1 (centres undefined)	PostGolgi ctrl 63.9
O=C(NC(C(=O)c1ccccc1)N1CCOCC1)c1cccs1 (centres undefined)	PostGolgi ctrl 33
Cc1cccc(-n2nnc(C(=O)N3CCc4ccccc4C3)c2N)c1	PostGolgi ctrl 33.7
CCn1c(/C=N/n2cnnc2)nc2ccccc21	none
Oc1c(Cl)cc(Cl)cc1C=Nc1ccccc1N1CCCC1	Yeast lifespan up 28.3 (no result: PostGolgi yeast, PostGolgi ctrl)
CCOC(=O)C1=C(CSc2nc(-c3ccccc3)ccc2C#N)OC(N)=C(C#N)C1c1ccccc1 (centres undefined)	none
O=C(COn1nnc2ccc(C(F)(F)F)cc21)Nc1c(Cl)cccc1Cl	none (no result: PostGolgi yeast, PostGolgi ctrl)
O=[N+]([O-])c1ccc(N2N=C(c3ccco3)CC2c2ccccc2)cc1 (centres undefined)	PostGolgi ctrl 31
O=C1C2ON(c3ccc(Br)cc3)C(c3cccnc3)C2C(=O)N1C1CCCCC1 (centres undefined)	PostGolgi yeast 101.9, PostGolgi ctrl 84.6
COc1ccc(NC(=O)c2onc(C)c2Cl)cc1OC	PostGolgi ctrl 34
CCOc1cc(OCC)nc(S(C)(=O)=O)n1	none (no result: PostGolgi yeast, PostGolgi ctrl)
CCOc1cc(/C=N/NC(=O)c2cc(C)[nH]n2)ccc1OC(=O)c1ccc([N+](=O)[O-])cc1	none
S=c1nc2ccccc2c2nc(-c3ccccc3)[nH]n12	PostGolgi ctrl 43.7
Cc1ccc(-n2c(SCC(=O)Nc3cc(C)on3)nc3c([nH]c4ccccc43)c2=O)cc1	none
COc1ccc(-n2c(=O)c3ccccc3n(CC(=O)NC3CCCC3)c2=O)cc1	PostGolgi ctrl 37
Cc1cccc(N(CC(O)CON=C2c3ccccc3-c3ccccc32)S(C)(=O)=O)c1 (centres undefined)	PostGolgi ctrl 41
Cc1cc(C)c(S(=O)(=O)n2c([N+](=O)[O-])cnc2C)c(C)c1	none (no result: PostGolgi yeast, PostGolgi ctrl)
O=C(NCc1cccnc1)C1CC(c2ccc(F)cc2)=NO1 (centres undefined)	none
Cc1nc2c3ccccc3nc(SCC(=O)c3ccc(Cl)cc3)n2n1	none (no result: PostGolgi yeast, PostGolgi ctrl)
CCc1cc2c(=O)c(-c3nc4ccccc4n3C)c(C)oc2c(CN(CC)CC)c1O	PostGolgi ctrl 34.6
O=C(NCc1ccc(F)cc1)c1c(O)c2cccc3c2n(c1=O)CCC3	none
COc1ccc(S(=O)(=O)N2CCN(c3ccc(C)cc3C)CC2)cc1OC	none
Cc1oc(-c2ccc(Cl)cc2)nc1CN1CCC(C(=O)N2CCN(Cc3ccccc3)CC2)CC1	PostGolgi ctrl 33.3
O=S(=O)(c1ccc(Cl)cc1)N1CCCC1c1nc(-c2cccc(Cl)c2)no1 (centres undefined)	PostGolgi ctrl 33.3

High-throughput results from PubChem BioAssay.
